Most compounds without a hit are left out; they make up all but 3.7% or so of the library.
KCNK9 block = blocks the human KCNK9 two-pore domain potassium channel; B-score at 10 µM; HEK293 KCNK9, FluxOR thallium flux fluorescence; active compounds read low; Q9NPC2; AID 488922; 1.2% of 310,000 active;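 active = ratio B-score over 3 SD below the library mean, with starting fluorescence within 5 SD of its mean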;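 note: negative B-score means less thallium flux so channel inhibition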
KCNK3 inh = human KCNK3 channel inhibition, primary screen. O14649. CHO-KCNK3 thallium flux, FluxOR fluorescence; active compounds read low. B-score at 10 µM. 0.84% of 340,000 active;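 active = B-score under library mean minus 4 SD, starting fluorescence ratio at most library mean plus 5 SD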;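 note: more negative B-score means stronger inhibition of thallium flux through KCNK3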
KCNQ1 block = blocks the human KCNQ1 potassium channel | AID 2642 | 1.3% of 310,000 active | CHO-K1 KCNQ1, FluxOR thallium flux fluorescence; active compounds read high | B-score at 10 µM | P51787;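 active = compounds whose thallium flux B-score, printed positive for inhibition, exceeds three library SD while starting fluorescence stays within three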;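 note: channel opened by potassium depolarization with thallium stimulus after 20 min compound exposure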
KCNQ1 pot = potentiators or activators of human KCNQ1 potassium channel; B-score at 10 µM; CHO-K1 KCNQ1, thallium flux FluxOR fluorescence; active compounds read high; 0.35% of 310,000 active; P51787;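 active = fluorescence ratio B-score, a plate-corrected score, at least three library SD, with initial intensity B-score within 5 SD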
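Test system: CHO-K1 cells stably expressing KCNQ1 / Medium: assay buffer / Also added: depolarizing K+/Tl+ stimulus, K2SO4 and Tl2SO4 each 12.5 mM in 5x stock / Incubation: 90 min dye loading and 20 min compound exposure, both at room temperature / Signal: thallium influx via FluxOR fluorescence, kinetic imaging / Evaluation: B score of baseline-normalized fluorescence ratio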
Kir21 block = Kir2.1 (mouse) channel inhibition; HEK293-Kir2.1, FluxOR thallium flux fluorescence; active compounds read low; B-score at 10 µM; 0.85% of 310,000 active;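 active = fluorescence ratio B-score at or below minus 3 SD of library scores, with starting-brightness B-score within 2 SD, cut at about -4.2 in these data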;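 note: channel flux triggered by added potassium and thallium sulfate stimulus; B-score of peak minus minimum fluorescence over baseline after thallium stimulus; more negative B-score means stronger Kir2.1 block with less thallium influx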
hERG rescue = compounds protecting human hERG from proarrhythmic drug block | Q12809 | 0.51% of 310,000 active | activation (rescue from dofetilide block), less the hit threshold, % at 10 µM | CHO-hERG, FluxOR thallium flux, dofetilide IC70 present;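 active = activation above the mean of controls blocked by dofetilide plus 5 SD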;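 note: thallium influx through hERG after potassium depolarization seen as dye fluorescence rise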
Active calls of the source: *; i = inactive; . = no result given.

SMILES	KCNK9 block	KCNK3 inh	KCNQ1 block	KCNQ1 pot	Kir21 block	hERG rescue
Clc1ccc(OCCCN2CCc3ccccc3C2)c(Br)c1	i	i	i	i	-0.06	-18.2
OC(CNCCc1ccc(C(F)(F)F)cc1)COc1ccc2ccccc2c1 (centres undefined)	i	i	i	i	-0.14	-24.2
COc1ccc(C)cc1NC(=O)C(OC(=O)c1cnccn1)c1ccccc1 (centres undefined)	i	i	i	i	2.32	-16.3
COC(=O)c1ccc(OS(=O)(=O)N(C)C)cc1	i	i	i	i	0.14	-11.5
C=C(C)COc1ccc(-c2nc(N)ncc2Oc2ccccc2OC)c(O)c1	.	-9.22*	.	.	.	.
CCCn1c(O)c(N=NC(=O)c2ccco2)c2ccccc21	i	i	i	i	0.2	59.7*
CC(C)(C)c1ccc(OCc2ccc(C(=O)N/N=C/c3ccc([N+](=O)[O-])cc3)o2)cc1	i	i	7*	i	-1.35	-15.1
N#Cc1ccc(CN2CCN(c3ccc(S(=O)(=O)N4CCCC4)cn3)CC2)cc1	.	i	.	.	.	.
CCCCC(=O)Nc1ccc(NCc2ccc(C)s2)cc1	i	i	i	i	-0.29	8.6*
CC1(C)N=C(c2ccccc2)C(c2ccccc2)=N1	.	i	.	.	.	.
O=C(CN(C(=O)c1ccc(Cl)cc1)C1CCCCC1)Nc1ccc(Cl)c([N+](=O)[O-])c1	i	i	i	i	-1.47	-8.0
Cc1cccc(OC(C)C(=O)N2CCCc3ccccc32)c1 (centres undefined)	i	i	i	i	-5.2*	-4.9
C=CCCCCCCCCC(=O)NN	i	i	i	i	0.03	-0.6
CCOc1ccc(Br)cc1CC(=O)O	i	i	i	i	-0.41	-7.5
O=C(C=C1CCN(c2ncc(C(F)(F)F)cc2Cl)CC1)NNC(=O)Nc1ccc(Cl)cc1	i	i	i	i	0.8	-2.0
CCn1ncc(Cl)c1C(=O)NC(=S)Nc1ccccc1Br	i	i	i	26*	-0.24	34.6*
Cc1ccc2nc(C)c3c(c2c1)N(c1ccc(F)cc1)CC3	i	i	i	i	-5.31*	-13.7
O=c1c2ccccc2c(C=NCCCN2CCOCC2)c(O)n1Cc1ccccc1	i	i	i	i	-5.82*	-10.9
O=C(NN=C1c2ccccc2-c2ccccc21)c1cccc(Br)c1	i	i	i	18*	-0.36	46.1*
CCn1c(=O)c(C(=O)Nc2ccc(C)cc2C)c(O)c2ccccc21	i	i	i	i	0.91	-3.7
CCn1c(SCc2cccc(C(F)(F)F)c2)nnc1-c1ccco1	i	i	i	i	-1.74	-11.2
CCOc1ccc(C(=O)CSc2nnc(C3CC3)n2C)cc1	i	i	i	i	0.21	6.4*
O=C(CN1C(=O)S/C(=C\c2ccccc2)C1=O)Nc1cc([N+](=O)[O-])ccc1O	i	i	8*	i	1.81	-7.0
O=C(c1ccccc1)c1ccc2nc(N3CCN(C(=O)c4ccco4)CC3)c3nncn3c2c1	i	i	i	i	0.2	-4.7
COc1ccc(O)c(C=NCC(C)N=Cc2cc(OC)ccc2O)c1 (centres undefined)	i	i	i	i	0.9	-2.8
SMILES	KCNK9 block	KCNK3 inh	KCNQ1 block	KCNQ1 pot	Kir21 block	hERG rescue
COc1cc(CNC2CCCC2)cc(Cl)c1OCc1ccc(F)cc1	i	i	i	i	-5.04*	-19.3
N/C(=N\OC(=O)/C=C/c1ccccc1Cl)c1ccncc1	i	i	i	i	1.21	-17.6
Cc1ccc(C(=O)O/N=C(\N)c2ccc(Br)cc2)cc1C	i	i	i	i	0.35	6.4*
COc1cccc(OCCOc2ccc(/C=C3\C(=N)N4N=C(S(C)(=O)=O)SC4=NC3=O)cc2OC)c1	i	i	i	i	1.21	-11.9
Cc1cc(C)cc(N(CC(=O)N2CCn3c2nc2ccccc23)S(=O)(=O)c2c(C)noc2C)c1	i	i	i	i	-0.31	-1.4
CCOc1ccc(S(=O)(=O)NCc2cccnc2)c2ccccc12	i	i	i	i	-2.62	-3.3
CN(CCCCOc1ccc(F)cc1)Cc1ccccc1	i	i	i	i	-0.01	-2.6
c1cncc(CNc2nc(-c3cccnc3)nc3ccccc23)c1	i	i	i	i	-1.28	-13.9
CC(=O)Oc1ccc(C(=O)NCc2ccc3c(c2)OCO3)cc1	i	i	i	i	0.8	-11.2
COc1ccc(CCNC(=O)COC(=O)Cc2cccc3ccccc23)cc1	i	i	i	i	-11.6*	-5.4
Cc1c(S(=O)(=O)N(C)C2CCCCC2)c(=O)n(C)c(=O)n1C	i	i	i	i	-2.63	-10.7
CCc1ccccc1NC(=S)N=Nc1c(O)n(C)c2ccc(S(=O)(=O)N3CCOCC3)cc12	i	i	i	i	-0.25	-2.3
N/C(=N\OC(=O)CC(c1ccccc1)c1ccccc1)c1cccnc1	i	i	i	i	-0.47	4.6*
CC1CN(C(=O)N2CCCCC2)CCN1C(=O)N1CCCCC1 (centres undefined)	i	i	i	i	0.19	-4.0
S=c1nc(C2CCCCC2)n(-c2ccccc2)[nH]1	i	i	i	40*	-0.41	11.4*
CN(C)CCCN(C(=O)CCOc1ccccc1)c1nc2c(F)cccc2s1	i	i	i	18*	-0.23	-14.5
O=C(NC(=S)Nc1ccc(N2CCOCC2)c(Cl)c1)c1sc2ccccc2c1Cl	i	i	i	21*	-0.61	21.1*
COc1ccc(CN2C(=O)C(=O)N(CC(N)=O)C2=O)cc1	i	i	i	i	0.66	-8.2
CO/N=C\C(=N\Nc1ccc(OC)cc1)C(=O)c1ccccc1	i	i	i	i	1.13	-10.7
O=c1c(Cc2ccc(F)cc2)c(O)ccn1Cc1cccc(Cl)c1	i	i	i	i	-0.26	-6.9
COc1cc(/C=C2/SC(=S)N(CC(=O)O)C2=O)ccc1OCC(=O)Nc1ccc(C)c(C)c1	i	i	i	i	1.19	18.5*
Cn1nnnc1SC(C(=O)Nc1cccc(C(F)(F)F)c1)c1ccccc1 (centres undefined)	-7*	i	i	i	0.11	-10.6
O=c1c2ccccc2c(C=NCCc2ccccc2)c(O)n1Cc1ccccc1	i	i	6*	i	-0.22	-14.3

High-throughput results as filed in PubChem BioAssay.
